High-throughput results deposited in PubChem by The Scripps Research Institute Molecular Screening Center.
Hits are enriched below; roughly 3.6% of the tested compounds scored in any of these assays.
pPAFAH inh – inhibitors of human plasma PAF acetylhydrolase (pPAFAH); Q13093; recombinant pPAFAH, FP-rhodamine probe fluorescence polarization; inhibition, % at 3.39 µM; 1.5% of 330,000 active;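 active = inhibition above the mean inhibition across the screen plus 3 SD, cut at about 25% in these data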;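 note: inhibitors block binding of the rhodamine activity-based probe so polarization drops; 0% = enzyme with DMSO and 100% = wells lacking pPAFAH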
Target sequence (Q13093 whole entry, looked up): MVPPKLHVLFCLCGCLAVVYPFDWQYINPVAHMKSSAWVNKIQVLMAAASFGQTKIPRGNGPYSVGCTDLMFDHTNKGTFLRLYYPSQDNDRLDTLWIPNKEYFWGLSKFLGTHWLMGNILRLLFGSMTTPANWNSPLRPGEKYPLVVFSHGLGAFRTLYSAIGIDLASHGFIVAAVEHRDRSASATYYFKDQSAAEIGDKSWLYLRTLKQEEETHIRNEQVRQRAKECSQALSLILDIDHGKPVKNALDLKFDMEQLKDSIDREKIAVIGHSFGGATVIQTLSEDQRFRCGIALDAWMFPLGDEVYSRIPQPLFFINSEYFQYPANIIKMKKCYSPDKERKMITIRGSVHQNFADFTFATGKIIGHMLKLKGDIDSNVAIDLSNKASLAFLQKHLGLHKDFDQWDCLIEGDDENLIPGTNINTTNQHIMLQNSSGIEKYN
VIM-2 inhibitor – blocks Pseudomonas aeruginosa VIM-2 metallo-beta-lactamase; purified VIM-2, nitrocefin hydrolysis, epi-absorbance fluorescence; inhibition, % at 5.6 µM; 0.89% of 290,000 active; AID 1527;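 active = inhibition above the mean of all tested compounds plus 3 SD, cutoff set per screening run, cut at about 7.5% in these data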;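 note: red hydrolysis product quenches plate fluorescence so inhibitors raise well fluorescence; 0% = enzyme with DMSO and 100% = DMSO without enzyme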
PAFAH2 FP inh – PAFAH2 (human) inhibition; Q99487; recombinant PAFAH2, FP-rhodamine activity probe, fluorescence polarization; inhibition, % at 3.39 µM; 0.99% of 340,000 active; AID 492956;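 active = inhibition above the mean over all tested compounds plus 3 SD, cut at about 30% in these data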;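 note: inhibitors block probe labeling of enzyme so polarization drops; 0% = enzyme with DMSO and 100% = wells lacking PAFAH2 protein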
IMP-1 inhibitor – blocks Pseudomonas aeruginosa IMP-1 metallo-beta-lactamase | purified IMP-1, nitrocefin hydrolysis, epi-absorbance fluorescence | inhibition, % at 5.6 µM | 0.45% of 290,000 active | AID 1556;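 active = inhibition above the mean plus 3 SD of all compounds in the same screening run, cut at about 4.5% in these data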;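 note: 0% = IMP-1 with DMSO and 100% = DMSO wells lacking enzyme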
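Assay system: purified recombinant IMP-1 beta-lactamase. Input: IMP-1 0.2 nM before substrate addition. Buffer or medium: Zinc- and detergent-supplemented HEPES buffer, pH 7.1. Schedule: 25 °C, 15 min preincubation, 25 min reaction. Signal: Epi-absorbance fluorescence, 480 nm excitation, 530 nm emission. Evaluation: percent inhibition from optical density relative to buffer-blank wells.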
PAFAH1B3 inh – inhibitors of human PAFAH1B3. Q15102. recombinant PAFAH1B3, FP-rhodamine probe, fluorescence polarization. inhibition, % at 3.39 µM. 0.28% of 340,000 active. AID 492972;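 active = inhibition above the screen-wide average of all tested compounds plus 3 SD, cut at about 25% in these data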;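 note: 0% = enzyme with DMSO only and 100% = wells lacking PAFAH1B3 protein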
Target sequence (Q15102 whole entry, looked up): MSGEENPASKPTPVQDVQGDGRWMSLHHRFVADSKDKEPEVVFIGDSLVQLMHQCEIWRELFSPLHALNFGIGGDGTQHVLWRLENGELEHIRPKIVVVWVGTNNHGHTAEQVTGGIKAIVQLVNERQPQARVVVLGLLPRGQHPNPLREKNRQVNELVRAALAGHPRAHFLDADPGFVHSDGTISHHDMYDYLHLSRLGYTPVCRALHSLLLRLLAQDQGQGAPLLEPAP
PAFAH1B2 FP inh – PAFAH1B2 (human) inhibition. P68402. recombinant PAFAH1B2, FP-rhodamine activity probe, fluorescence polarization. inhibition, % at 3.39 µM. 1.2% of 340,000 active. AID 492953;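 active = inhibition above the mean of all tested compounds plus 3 SD, cut at about 24% in these data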;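 note: 0% = enzyme with DMSO and 100% = wells lacking PAFAH1B2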
Numbers without * were called inactive; . = not tested or not shown.

SMILES | pPAFAH inh | VIM-2 inhibitor | PAFAH2 FP inh | IMP-1 inhibitor | PAFAH1B3 inh | PAFAH1B2 FP inh
CCc1ccc(C(=O)/C=C/c2ccc([N+](=O)[O-])o2)cc1 | 27* | -3 | 1 | 0 | 0 | 1
Oc1ccc(Cl)cc1CNc1nccs1 | -5 | 2 | 11 | 8.4* | 8 | 2
CC1=Nc2ccccc2/C1=C\c1sc(Nc2ccc(C)cc2)nc1O | 28* | -2 | -1 | -1 | 5 | 3
O=C1NC(=S)SC1=Cc1ccccc1Cl | . | . | -6 | . | 1 | 10
N#C/C(=C\c1cc2c(cc1Br)OCO2)c1ccc(C(=O)O)cc1 | -5 | -1 | 5 | -5 | 6 | 33*
COCCn1c(C)cc(C(=O)CSc2cc(C)c3ccccc3n2)c1C | -12 | 0 | 1 | 5.7* | 3 | -2
O=C1CC(Nc2ccc(N3CCOCC3)cc2)C(=O)N1Cc1ccccc1 (configuration not stated) | 34* | -3 | 25 | -8 | 3 | 2
Cc1ccc(O)c(NC(=O)c2onc(C)c2Cl)c1 | -9 | 1 | 5 | 0 | 1 | 1
CCOc1ccc(NS(=O)(=O)c2ccc(SC)cc2)cc1 | 34* | 0 | -6 | -2 | 4 | -1
O=C(O)c1ccccc1C(=O)Nc1cc(C(F)(F)F)ccc1N1CCCC1 | 30* | -1 | 8 | 0 | 5 | 6
CC(=O)N1CCN(C(=O)c2ccc(Cl)c(S(=O)(=O)N3CCc4ccccc43)c2)CC1 | 5 | . | -3 | . | -6 | 1
Cc1cc(=O)oc2c(N)c(O)ccc12 | 6 | -3 | 1 | -6 | 0 | -1
CCc1cc(=O)oc2cc(C)cc(OC(C)C(=O)NC3CC(C)(C)NC(C)(C)C3)c12 (configuration not stated) | 3 | 2 | 6 | -2 | 3 | 0
O=C(CSc1nc2ccccc2s1)NCCOc1ccccc1 | 12 | -2 | -6 | 1 | 4 | 27*
CCN(CC(=O)Nc1c(F)cccc1F)C(=O)c1ccc(OCC(=O)N2CCOCC2)c(OC)c1 | . | . | -3 | . | 17 | 1
O=C(COC(=O)C1(c2ccccc2F)CCCC1)N1CCN(C(=O)c2ccco2)CC1 | 5 | -2 | 4 | -3 | 9 | 1
CSc1ccc(Cl)c(C(=O)NNC(=O)c2cccs2)c1 | -1 | . | 4 | . | 7 | 1
COCCN(C(=O)COC(=O)CNC(=O)c1ccc(C)cc1)c1c(N)n(Cc2ccccc2)c(=O)[nH]c1=O | . | . | 3 | . | 16 | 12
CCC(=O)c1ccc(OCC(=O)OCC(=O)NC2CCCCCCC2)cc1 | 3 | -1 | -2 | -1 | -1 | 0
COc1cc(CCC(=O)OCC(=O)NC2CCCC(C)C2C)cc(OC)c1OC (configuration not stated) | 7 | -3 | 4 | -3 | 6 | -1
N=c1c(S(=O)(=O)c2ccccc2)cc2c(=O)n3ccccc3nc2n1CCCN1CCOCC1 | 0 | 9.2* | 10 | -1 | 9 | -2
COCCOC(=O)c1c(C)nc(SCC(=O)Nc2ccc(OC)cc2)c(C#N)c1-c1ccco1 | 27* | -1 | 1 | -1 | 5 | -3
Nc1ccc(N2CCCCCC2)cc1 | 29* | 1 | . | -2 | . | .
CNC(=O)Nc1cccc(-c2ccnc(C)n2)c1 | 0 | -1 | 2 | 0 | 7 | 7
Cc1ccc(N=C2NC(=O)/C(=C/c3cccn3C)S2)c(C)c1 | 25* | -3 | 12 | -4 | 7 | 11
SMILES | pPAFAH inh | VIM-2 inhibitor | PAFAH2 FP inh | IMP-1 inhibitor | PAFAH1B3 inh | PAFAH1B2 FP inh
Nc1ccc(Br)c2cccnc12 | 10 | -2 | 9 | -3 | 8 | -1
O=S(=O)(O)c1ccc(O)c2cc(Nc3ccccc3)ccc12 | . | . | 89* | . | 76* | 58*
CCSc1ncc(Cl)c(C(=O)Nc2ccc(S(=O)(=O)Nc3ncccn3)cc2)n1 | 4 | 0 | -5 | 0 | 5 | 2
C/C(=N\NC(=S)NC(C)C)c1ccccc1 | -2 | -2 | -5 | -2 | 6 | 4
O=C1N[C@@H](Cc2c[nH]c3ccccc23)COC(=O)[C@@H](Cc2ccc(F)cc2)C/C=C\C[C@H]1CC(=O)N(CCO)Cc1ccccc1 | 28* | . | 4 | . | 5 | 15
Cc1nc(-c2ccc([N+](=O)[O-])cc2)nc2[nH]ccc(=O)c12 | . | 9.7* | 8 | 0 | 3 | -2
S=c1[nH]nc(-c2ccccc2Br)n1Cc1ccccc1 | 0 | 4 | 2 | 1 | 2 | 29*
Cc1nc(NCCc2ccc(S(N)(=O)=O)cc2)c2c3c(sc2n1)CCC3 | 9 | 7.9* | 0 | -3 | 6 | 3
Cc1cc(C)c(S(=O)(=O)N2CCOC2CNC(=O)C(=O)NCCCn2ccnc2)c(C)c1 (configuration not stated) | 6 | -2 | 1 | 7.0* | -5 | -2
Cc1ccc(S(=O)(=O)NCCC(=O)OCC(=O)Nc2cccc(Cl)c2)cc1 | 16 | . | -6 | . | -4 | 2
O=S(=O)(Nc1cccc(-c2ccc(N3CCCCCC3)nn2)c1)c1cccc(F)c1 | 27* | -7 | 5 | 0 | -3 | 7
CN(C)S(=O)(=O)c1cc(NC(=O)COC(=O)CC2CC3CCC2C3)ccc1Cl (configuration not stated) | 26* | . | 77* | . | 1 | 6
CCOC(=O)COc1nc(OC)nc(N2CCOCC2)n1 | 3 | -1 | 5 | -3 | 0 | 1
C=CCNC(=S)Nc1ccc2nsnc2c1 | 3 | -1 | 7 | -2 | 7 | 6
Cc1ccc(CONS(=O)(=O)c2cc(C)ccc2C)cc1 | 9 | . | 12 | . | -3 | 18
O=C(CSc1nnc(CCc2ccccc2)n1-c1ccc(Cl)cc1)NCc1ccccc1 | 35* | -2 | 5 | 2 | 5 | 9
NC1=NC(=O)/C(=C/c2cn(CCC(=O)O)nc2-c2ccc(F)cc2)S1 | 0 | -2 | 4 | -4 | 8 | 48*
O=C(Nc1ccccn1)C1CCN(S(=O)(=O)c2ccc(Cl)cc2)CC1 | -1 | . | 4 | . | 6 | 23
O=C(Nc1cccc(-c2csc(Nc3ccccc3)n2)c1)c1cc([N+](=O)[O-])cc(C(F)(F)F)c1 | 30* | 2 | -14 | 1 | 27* | 28*
O=C(COC(=O)c1nc(Cl)c(Cl)c(Cl)c1Cl)NCc1ccccc1 | 5 | . | -4 | . | 2 | -1
CCOC(=O)C1=C(O)/C(=C/c2ccc(-c3ccccc3C(=O)O)o2)SC1=Nc1ccc(OC)cc1 | . | 11* | -4 | -4 | 4 | 8
